Screening data deposited in PubChem by several laboratories.
LMPTP block: LMPTP (human) inhibition; P24666; recombinant LMPTP-A, OMFP fluorogenic substrate, fluorescence intensity; hit rate 0.22% among 360,000; inhibition, % at 20 µM;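 active = compounds that cut the enzyme signal by at least half of the control window in the single-dose screen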;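 note: plate controls were DMSO wells with enzyme plus substrate for no effect and substrate without enzyme for full effect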
Target sequence (P24666 whole entry, looked up): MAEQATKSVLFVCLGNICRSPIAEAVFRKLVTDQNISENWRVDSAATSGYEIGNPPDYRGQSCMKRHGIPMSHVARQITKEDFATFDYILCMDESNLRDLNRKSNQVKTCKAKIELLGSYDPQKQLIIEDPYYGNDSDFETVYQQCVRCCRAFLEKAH
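test system = LMPTP-A | amount = 0.625 nM LMPTP-A final | reagent = fluorogenic phosphatase substrate OMFP at 400 µM final | incubation = 50 min at room temperature | benchmarks = no-enzyme low control, uninhibited high control | medium = Bis-Tris pH 6.0, DTT, detergent | signal = fluorescence intensity of OMFP turnover product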
DNMT1 inh: blocks human DNA methyltransferase DNMT1. hit rate 0.83% among 360,000. DNMT1 molecular beacon, Hinp1I cleavage, fluorescence. P26358. inhibition (reported as % activation of signal), % at 10 µM; in the data active = inhibition above about 50%
SUMO1-SIM PPI: modulators of human SUMO1-mediated protein-protein interactions; P63165; SUMO1 binding to a labelled peptide, TR-FRET, 1 h; inhibition, % at 20 µM; hit rate 0.33% among 360,000; AID 602429; in the data active = inhibition above about 37%
Target sequence (P63165 whole entry, looked up): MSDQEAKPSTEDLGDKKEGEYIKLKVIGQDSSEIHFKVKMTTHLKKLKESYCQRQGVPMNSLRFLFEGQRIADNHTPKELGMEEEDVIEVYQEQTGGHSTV
Scp1 inh: blocks human Scp-1 phosphatase activity; Recombinant Scp1, phosphopeptide, malachite green phosphate absorbance; hit rate 0.88% among 340,000; inhibition, % at 20 µM; AID 493091;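 active = inhibition above about 50% at 20 µM, limit read from the data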;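 note: plate controls were DMSO wells with enzyme for no effect and wells lacking enzyme for full effect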
Target sequence (Q9GZU7 76-261 limits assumed): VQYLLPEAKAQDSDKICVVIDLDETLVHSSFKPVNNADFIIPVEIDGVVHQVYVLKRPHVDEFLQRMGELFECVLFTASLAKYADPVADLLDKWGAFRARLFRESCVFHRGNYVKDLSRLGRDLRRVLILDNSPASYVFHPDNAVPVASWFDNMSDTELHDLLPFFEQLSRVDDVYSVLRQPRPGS
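Assay system: SCP-1 catalytic fragment, aa 76-261 | Buffer or medium: Tris acetate buffer pH 5.5 with MgCl2 and Tween-20 | Compound: One concentration, 20 µM, with 1.0% DMSO | Also added: Phospho 17-mer peptide substrate | Signal: Absorbance at 630 nm | Incubation: 45 min enzyme reaction at room temperature | Measure: % inhibition of SCP-1 phosphate liberation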
STEP inh: STEP (human) phosphatase inhibition. P54829. recombinant STEP, OMFP fluorogenic substrate, fluorescence. inhibition, % at 20 µM. hit rate 0.25% among 360,000;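 active = inhibition at 20 µM, scaled per plate between control wells, above about 37%, limit read from the data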;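 note: 0% = DMSO with enzyme and substrate and 100% = substrate only without enzyme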
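medium = Bis-Tris buffer pH 6.0, 2.5 mM DTT, 0.005% Tween 20 | test system = STEP (striatal-enriched tyrosine phosphatase) enzyme, cell-free | measure = normalized % inhibition | compound dosing = 20 µM, 1% DMSO | also added = 25 µM OMFP | schedule = reaction 20 min, ambient temperature | measured by = fluorescence read at 480 nm ex / 540 nm em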
GRK2 aptamer HTS: human GRK2 inhibition via aptamer displacement. hit rate 0.59% among 330,000. inhibition of aptamer binding, % at 10 µM. bead flow cytometry, FAM-aptamer displacement from GRK2;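 active = inhibition of aptamer binding above 40%, roughly 3 SD of noise, on plates passing a quality check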;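 note: median bead fluorescence of bound FAM aptamer so fluorescent compounds give negative values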
STEP conf: confirmation of human STEP phosphatase inhibitors | shares compounds with STEP inh | AID 623866 | inhibition, % at 20 µM | recombinant STEP, OMFP fluorogenic substrate, fluorescence | hit rate 32% among 520; call rule not given here;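 note: 0% = enzyme with substrate plus DMSO and 100% = substrate without enzyme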
* = called active by the depositor. Only some compounds are listed: those with a hit (about 2.1% of all), similar ones and a draw of the others.

Results for COc1cc(C)c(NC(=O)C(=S)NCCc2ccccc2)cc1C ?
LMPTP block: 2; DNMT1 inh: 3; SUMO1-SIM PPI: 1; Scp1 inh: -4; STEP inh: 47*; GRK2 aptamer HTS: 0; STEP conf: 6

How did C=CCn1nc(C(=O)Nc2ccc(OC)cc2)cc1-c1sc(NC(=O)c2ccccc2)nc1C do in these assays?
LMPTP block: 4; SUMO1-SIM PPI: 4

How did COc1cc(Cl)cc(/C=N\NC(=O)c2ccc3c(c2)OCO3)c1O do in these assays?
LMPTP block: 21; DNMT1 inh: 3; SUMO1-SIM PPI: 24; STEP inh: 52*; STEP conf: 84*

Results for Cc1ccc(C(=S)N2CCN(Cc3ccccc3)CC2)cc1 ?
LMPTP block: 1; DNMT1 inh: 2; SUMO1-SIM PPI: -4; Scp1 inh: 2; STEP inh: 87*; GRK2 aptamer HTS: 0; STEP conf: 34

How did COCCN(C(=O)c1cc2c(s1)CCCCC2)c1c(N)n(CC(C)C)c(=O)[nH]c1=O do in these assays?
LMPTP block: 1; DNMT1 inh: -2; SUMO1-SIM PPI: 0; Scp1 inh: 12; STEP inh: -2; GRK2 aptamer HTS: 0

What do the screens show for `Nc1c(Cl)cc(C(=O)NC2CC2)cc1Cl`?
LMPTP block: -1; DNMT1 inh: 4; SUMO1-SIM PPI: 9; Scp1 inh: 6; STEP inh: -4

Results for CC(C)NC(=O)C1(C#N)C=C1c1ccccc1 (stereo not given) ?
LMPTP block: -2; SUMO1-SIM PPI: -4

Results for COc1ccc(NC(=S)NCCCN2CCCC2)cc1Cl ?
LMPTP block: -2; DNMT1 inh: 0; SUMO1-SIM PPI: -7; Scp1 inh: -17; STEP inh: 90*; GRK2 aptamer HTS: 0; STEP conf: 41*

How did S=C(NCCCN1CCOCC1)Nc1ccc(Cl)cc1Cl do in these assays?
LMPTP block: -8; DNMT1 inh: 1; SUMO1-SIM PPI: -2; Scp1 inh: -13; STEP inh: 42*; GRK2 aptamer HTS: 1; STEP conf: 9

Results for S=C1NC[C@H](Cc2ccccc2)N1CC1CCN(CCCC2CCCC2)CC1 ?
LMPTP block: 2; DNMT1 inh: 5; SUMO1-SIM PPI: -2; Scp1 inh: 16; STEP inh: 43*; STEP conf: 15

Results for CN(C(=O)c1ccccc1C(=O)OCC(=O)c1ccc(F)cc1)c1ccccc1 ?
LMPTP block: 0; DNMT1 inh: 4; SUMO1-SIM PPI: -2; Scp1 inh: -2; STEP inh: 3; GRK2 aptamer HTS: 0

Results for Cc1cc([N+](=O)[O-])ccc1NC(=O)Cc1ccc(F)cc1 ?
LMPTP block: -1; DNMT1 inh: -1; SUMO1-SIM PPI: -10; Scp1 inh: -5; STEP inh: 117*; GRK2 aptamer HTS: 0; STEP conf: 1

How did C/C(N)=C(/C#N)C(=O)CSc1ncnc2ccccc12 do in these assays?
LMPTP block: 0; DNMT1 inh: 5; SUMO1-SIM PPI: -2; Scp1 inh: -6; STEP inh: -2; GRK2 aptamer HTS: 0

How did COc1ccc(S(=O)(=O)N(C)C[C@H]2Oc3ccc(NS(=O)(=O)c4ccc(F)cc4)cc3C(=O)N([C@H](C)CO)C[C@@H]2C)cc1 do in these assays?
LMPTP block: 0; DNMT1 inh: -1; SUMO1-SIM PPI: -4; Scp1 inh: -18; STEP inh: 0; GRK2 aptamer HTS: 0

How did O=C(COc1ccc(/C=N/NC(=O)c2ccncc2)cc1)Nc1ccc([N+](=O)[O-])cc1 do in these assays?
LMPTP block: 9; DNMT1 inh: -2; SUMO1-SIM PPI: 42*; Scp1 inh: -3; STEP inh: 80*; GRK2 aptamer HTS: 0; STEP conf: 84*

What do the screens show for `CC(=O)Nc1ccc(C(=O)CN2CCN(c3ccccc3)CC2)cc1`?
LMPTP block: 4; DNMT1 inh: -7; SUMO1-SIM PPI: 70*; Scp1 inh: -1; STEP inh: 47*; GRK2 aptamer HTS: 0; STEP conf: 16

What do the screens show for `CCC(CC)c1nnc(NC(=O)c2cc(C(=O)OC)cc([N+](=O)[O-])c2)s1`?
LMPTP block: 1; DNMT1 inh: 7; SUMO1-SIM PPI: -17; Scp1 inh: -9; STEP inh: 97*; GRK2 aptamer HTS: 2; STEP conf: 69*

Results for NC(=O)C1(N2CCCCC2)CCN(C(=S)Nc2ccc(S(N)(=O)=O)cc2)CC1 ?
LMPTP block: -1; DNMT1 inh: -3; SUMO1-SIM PPI: -2; Scp1 inh: -4; STEP inh: 92*; GRK2 aptamer HTS: 0; STEP conf: 63*

How did CC(NC(=O)c1ccc(Cl)c(S(=O)(=O)NC2CC2)c1)c1ccco1 (stereo not given) do in these assays?
LMPTP block: 0; DNMT1 inh: 1; SUMO1-SIM PPI: -1; STEP inh: 0

What do the screens show for `CNC(=S)Nc1ccccc1-c1ccccc1`?
LMPTP block: -2; DNMT1 inh: 11; SUMO1-SIM PPI: 1; Scp1 inh: -4; STEP inh: 41*; GRK2 aptamer HTS: 0; STEP conf: 6

How did CC1(C(=O)NS(=O)(=O)c2cccc(OC(F)F)c2)CCN1C(=O)C1CCCCC1 (stereo not given) do in these assays?
LMPTP block: 0; DNMT1 inh: 3; SUMO1-SIM PPI: 3; STEP inh: 0

What do the screens show for `CC1(c2nc3ccccc3[nH]2)CCC2=Nc3ccccc3CN21` (stereo not given)?
LMPTP block: 0; SUMO1-SIM PPI: 2

Results for CCC(=O)N1CCC1(C)C(=O)Nc1ccc(Cl)c(Cl)c1 (stereo not given) ?
LMPTP block: -1; DNMT1 inh: -4; SUMO1-SIM PPI: 16; STEP inh: -1

Results for CCOc1cc(/C=C(\C#N)C(=O)Nc2ccccc2C(=O)O)ccc1OC(=O)c1ccc(C)cc1 ?
LMPTP block: 0; DNMT1 inh: 32; SUMO1-SIM PPI: 3; Scp1 inh: 41; STEP inh: 58*; GRK2 aptamer HTS: 1; STEP conf: 4

What do the screens show for `Cc1cccc(NC(=O)c2cc3c(=O)n4ccccc4nc3s2)c1`?
LMPTP block: 8; DNMT1 inh: 41; SUMO1-SIM PPI: 30; Scp1 inh: 7; STEP inh: 84*; GRK2 aptamer HTS: 0; STEP conf: 0
